# Data: ChEMBL document CHEMBL4715800, “Synthesis and Antiviral Evaluation of Octadecyloxyethyl Benzyl 9-[(2-Phosphonomethoxy)ethyl]guanine (ODE-Bn-PMEG), a Potent Inhibitor of Transient HPV DNA Amplification” (J Med Chem, 2016)
# How the values were obtained:
# [1] = Drug level in HFF cells treated with 1 uM [14C]-labelled ODE-Bn-PMEG assessed as compound levels incubated for 48 hrs by liquid scintillation counting; type: ADME, cell-based; details: human
# [2] = Drug uptake in HFF cells at 1 uM incubated for 1 to 48 hrs using [14C]-labelled compound by liquid scintillation counting; type: ADME, cell-based; details: human, time 1-48 hrs
# In short: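 HFF cells exposed to 1 μM [14C]-labelled compound for 1 to 48 h. Cell-associated radioactivity measured in duplicate to assess uptake.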
# [3] = Inhibition of HSV2 replication in HFF cells incubated for 7 days; type: functional, cell-based, Human alphaherpesvirus 2
# [4] = (§1) Cytotoxicity in HFF cells incubated for 7 days by CellTiter-Glo assay; type: cell-based; details: human, HFF cells; time 7 day
# [5] = Selectivity index, ratio of CC50 for HFF to EC50 for inhibition of HSV2 replication in HFF cells; type: toxicity, cell-based; details: human
# [6] = Inhibition of HPV-11 DNA amplification in HEK293 cells incubated for 48 hrs by qPCR analysis; type: functional, cell-based, human papillomavirus 11
# In short: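 HEK-293 cells cotransfected with an HPV-11 origin-containing plasmid and HPV-11 E1 and E2 expression vectors, then exposed to drug dilutions and incubated. Ori-plasmid amplification is measured by quantitative real-time PCR and EC50 is calculated. At least three independent experiments.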
# [7] = Cytotoxicity in human C-33-A cells by CellTiter-Glo reagent assay; type: cell-based; details: C-33-A cells
# In short: (§2)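 HPV-negative cervical cancer C33A cells transiently transfected with type-matched HPV-11, -16 or -18 E1 and E2 expression vectors plus an ori-plasmid carrying a NanoLuc reporter. After drug dilutions and incubation, ori-plasmid replication is read as the rise in luciferase activity and EC50 is determined. Cytotoxicity (CC50) is measured in C33A cells by CellTiter-Glo.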
# [8] = Cytotoxicity in HEK293 cells by CellTiter-Glo assay; details: human, HEK293 cells
# [9] = Selectivity index, ratio of CC50 for C-33-A cells to EC50 for inhibition of HPV-11 DNA amplification in C-33-A cells
# In short: (§3)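 Ratio CC50/EC50. CC50 is from CellTiter-Glo in C33A cells. EC50 is from NanoLuc luciferase readout of HPV ori-plasmid replication in C33A cells cotransfected with type-matched E1/E2 vectors.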
# [10] = Selectivity index, ratio of CC50 for HEK293 cells to EC50 for inhibition of HPV-16 DNA amplification in HEK293 cells
# In short: (§4)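 Ratio CC50/EC50 in HEK-293 cells. CC50 is by CellTiter-Glo. EC50 is by qPCR of HPV-11 or HPV-16 ori-plasmid amplification in cells cotransfected with type-matched E1/E2 expression vectors.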
# [11] = Inhibition of HPV-16 DNA amplification in C-33-A cells incubated for 48 hrs by luciferase reporter gene assay; type: functional, cell-based, Human papillomavirus 16; in short: as §2
# [12] = Selectivity index, ratio of CC50 for C-33-A cells to EC90 for inhibition of HPV-11 DNA amplification in C-33-A cells
# [13] = Selectivity index, ratio of CC50 for C-33-A cells to EC90 for inhibition of HPV-16 DNA amplification in C-33-A cells
# In short: (§5)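 Ratio CC50/EC90. CC50 is from CellTiter-Glo cytotoxicity in C33A cells. EC90 is from NanoLuc luciferase readout of HPV-16 or -18 ori-plasmid replication in C33A cells cotransfected with type-matched E1/E2 vectors.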
# [14] = Selectivity index, ratio of CC50 for C-33-A cells to EC90 for inhibition of HPV-18 DNA amplification in C-33-A cells; in short: as §5
# [15] = Selectivity index, ratio of CC50 for C-33-A cells to EC50 for inhibition of HPV-18 DNA amplification in C-33-A cells; in short: as §3
# [16] = Inhibition of HPV-11 DNA amplification in C-33-A cells incubated for 48 hrs by luciferase reporter gene assay; type: functional, cell-based, human papillomavirus 11; in short: as §2
# [17] = Inhibition of HPV-16 DNA amplification in HEK293 cells incubated for 48 hrs by qPCR analysis; type: functional, cell-based, Human papillomavirus 16
# In short: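 HEK-293 cells cotransfected with an HPV-16 origin-containing plasmid and HPV-16 E1 and E2 expression vectors, then treated with drug dilutions and incubated. Ori-plasmid amplification quantified by real-time qPCR; EC50 calculated from at least three independent experiments.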
# [18] = Selectivity index, ratio of CC50 for HEK293 cells to EC50 for inhibition of HPV-11 DNA amplification in HEK293 cells; in short: as §4
# [19] = Selectivity index, ratio of CC50 for C-33-A cells to EC50 for inhibition of HPV-16 DNA amplification in C-33-A cells; in short: as §3
# [20] = Inhibition of HPV-18 DNA amplification in C-33-A cells incubated for 48 hrs by luciferase reporter gene assay; type: functional, cell-based, human papillomavirus 18; in short: as §2
# HFF = assay: as §1; type: cell-based; details: human, hff, 168 h; time 7 day
# HEK293 = assay: Cytotoxicity in HEK293 cells by CellTiter-Glo assay; details: human, hek293
# [21] = Cytotoxicity in human PBMC cells; type: cell-based; details: pbmc
# In short: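 Human PBMCs infected with a clinical HIV-1 isolate, with AZT as positive control. EC50 and CC50 reported as mean ± SD of three replicates; selectivity index = CC50/EC50.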
# [22] = Inhibition of HIV1 92US727 replication in PHA-P-stimulated human PBMCs incubated for 7 days by reverse transcriptase activity based assay; type: functional, cell-based, Human immunodeficiency virus 1, PBMC; details: pbmc
# In short: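 Human PBMCs infected with a clinical HIV-1 isolate, with AZT as the positive control. Results are the mean of three replicates.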
# [23] = Human papillomavirus 16, C-33-A, 48 h
# [24] = human papillomavirus 11, C-33-A, 48 h
# [25] = human papillomavirus 18, C-33-A, 48 h
SMILES,EC50 [6],CC50 [7],Ratio CC50/EC50 [9],Ratio CC50/EC50 [10],"EC50 [11, 23]","EC90 [11, 23]",Ratio [12],Ratio [13],Ratio [14],Ratio CC50/EC50 [15],"EC50 [16, 24]","EC90 [16, 24]",EC50 [17],Ratio CC50/EC50 [18],Ratio CC50/EC50 [19],"EC50 [20, 25]","EC90 [20, 25]",other results
Nc1nc2c(ncn2CCOCP(=O)(O)O)c(=O)[nH]1 [GS-438],,,,,,,,,,,,,,,,,,Drug uptake [1]: Active; Drug uptake [2]: Active
Nc1nc2c(ncn2COCCO)c(=O)[nH]1 [ACYCLOVIR],,,,,,,,,,,,,,,,,,"EC50 ([3]; Human alphaherpesvirus 2, HFF, 168 h): 990 nM; CC50 at 168 h [4]: > 300000 nM; selectivity ratio ([5]; HFF cells, read-out: Ratio CC50/EC50): > 300"
Nc1ccn(C[C@@H](CO)OCP(=O)(O)O)c(=O)n1.O.O [CIDOFOVIR],150000 nM,> 300000 nM,1,>2,220000 nM,> 300000 nM,1,1,1,>1,> 300000 nM,> 300000 nM,150000 nM,>2,>1,260000 nM,> 300000 nM,CC50 [8]: > 300000 nM
CCCCCCCCCCCCCCCCCCOCCOP(=O)(COCCn1cnc2c(=O)[nH]c(N)nc21)OCc1ccccc1 (stereo in doubt; form 2),400 nM,,>24,230,,,>7,>11,>14,>130,,,390 nM,230,>71,,,EC50 ([3]; hff): 33 nM; CC50 (HFF): 5400 nM; CC50 (HEK293): 91000 nM; CC50 [21]: 70 nM; EC50 ([11]; c-33-a): 140 nM; EC90 ([11]; time 48 hrs): 890 nM; EC50 [22]: 4 nM; EC50 ([16]; c-33-a): 410 nM; EC90 ([16]; time 48 hrs): 1400 nM; Ratio CC50/EC50 [5]: 160; EC50 ([20]; c-33-a): 80 nM; EC90 ([20]; time 48 hrs): 720 nM
CCCCCCCCCCCCCCCCCCOCCOP(=O)(O)COCCn1cnc2c(=O)[nH]c(N)nc21,,,,,,,,,,,,,,,,,,Drug uptake ([2]; TDE = time-dependent effect): Tde
CCCCCCCCCCCCCCCCCCOCCOP(=O)(COCCn1cnc2c(=O)[nH]c(N)nc21)Oc1ccccc1 (stereo unspecified),9500 nM,49000 nM,490,,90 nM,490 nM,80,120,210,980,100 nM,610 nM,5200 nM,,670,60 nM,280 nM,
